Laboratory results reported in ChEMBL document CHEMBL1124345, “Linear and proximal benzo-separated alkylated xanthines as adenosine-receptor antagonists” (J Med Chem, 1989).

Columns and labels:
[1] = target: Adenosine A2 receptor (Rattus norvegicus, UniProt P29276+P30543); assay: Binding affinity against Adenosine A2 receptor in rat striatal membrane, using [3H]-NECA as the radioligand.
[2] = target: Adenosine receptors; A1 & A2 (Rattus norvegicus) (UniProt P29276+P25099+P30543); assay: (§1) Selectivity for A2 and A1 receptors was evaluated; type: protein assay
Outline: (§2)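 Rat brain membranes (A1) bound with 1 nM [3H]-N6-cyclohexyladenosine (25 Ci/mmol). Rat striatal membranes (A2) bound with 4 nM [3H]NECA (30 Ci/mmol) in the presence of 50 nM N6-cyclopentyladenosine. Both incubations ran 1 h at 25 °C. Selectivity compares the affinities from the two binding assays.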

[3] = target: T1, Adenosine receptor A1 (Rattus norvegicus, UniProt P25099); assay: Binding affinity against Adenosine A1 receptor in rat brain membrane, using [3H]N6-cyclohexyladenosine as the radioligand; type: tissue-based
T1 sequence (P25099 whole entry): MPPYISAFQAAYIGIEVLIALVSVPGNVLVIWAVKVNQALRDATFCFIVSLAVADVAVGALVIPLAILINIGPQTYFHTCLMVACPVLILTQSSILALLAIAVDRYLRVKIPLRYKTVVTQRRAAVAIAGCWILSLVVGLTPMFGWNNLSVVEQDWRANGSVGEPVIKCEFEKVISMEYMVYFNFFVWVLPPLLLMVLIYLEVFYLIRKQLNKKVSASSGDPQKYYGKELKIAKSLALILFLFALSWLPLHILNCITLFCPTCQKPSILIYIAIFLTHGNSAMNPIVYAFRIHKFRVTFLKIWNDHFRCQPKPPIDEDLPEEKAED

[4] = as §1
Outline: as §2

Row | Structure (SMILES) | Ki [1] | Ratio [2] | Ki [3] | Ratio [4]
1 | Cn1c(=O)c2cc3nc[nH]c3cc2n(C)c1=O | 85 µM | 3.6 | – | –
2 | Cn1c(=O)c2c3c(ccc2n(C)c1=O)ncn3C | 12.7 µM | 1.23 | 10.3 µM | –
3 | CC(C)Cn1c(=O)n(C)c(=O)c2nc[nH]c21 [ISOBUTYLMETHYLXANTHINE] | 13.8 µM | – | – | 5.6
4 | Cn1c(=O)c2ncn(C)c2n(C)c1=O [ISOCAFFIENE] | – | – | > 1000 µM | –
5 | Cn1c(=O)c2cc3c(cc2n(C)c1=O)ncn3C | 23 µM | 1.99 | 11.6 µM | –
6 | Cn1c(=O)c2cc3ncn(C)c3cc2n(C)c1=O | 58 µM | 3.8 | 15.2 µM | –
7 | CC(C)Cn1c(=O)n(C)c(=O)c2cc3[nH]cnc3cc21 | 2.4 µM | 3.9 | 0.62 µM | –
8 | CCCCn1c(=O)c2cc3nc[nH]c3cc2n(CCCC)c1=O | 0.67 µM | 3.7 | 0.179 µM | –
9 | CCCn1c(=O)c2cc3nc[nH]c3cc2n(CCC)c1=O | 1.32 µM | 10.7 | 0.123 µM | –
10 | Cn1c(=O)c2cc3[nH]cnc3cc2n(C)c1=O | – | – | 24 µM | –

More lines, now with the values ahead:

Row | Ki [1] | Ratio [2] | Ki [3] | Ratio [4] | Structure (SMILES)
11 | 10.4 µM | – | 0.45 µM | 23 | Cn1c(=O)c2c3nc(-c4ccccc4)[nH]c3ccc2n(C)c1=O
12 | > 100 µM | – | > 100 µM | – | Cn1c(=O)c2cc3nc(-c4ccccc4)[nH]c3cc2n(C)c1=O
13 | 58 µM | – | > 100 µM | – | CCn1c(=O)c2c3nc(-c4ccccc4)[nH]c3ccc2n(CC)c1=O
14 | 1.97 µM | 2.3 | 0.86 µM | – | CC(C)Cn1c(=O)n(C)c(=O)c2c3nc[nH]c3ccc21
15 | 0.79 µM | 2.7 | 0.296 µM | – | CCCn1c(=O)c2c3nc[nH]c3ccc2n(CCC)c1=O
16 | > 100 µM | – | > 100 µM | – | CCn1c(=O)c2cc3nc(-c4ccccc4)[nH]c3cc2n(CC)c1=O
17 | 1.96 µM | 11.2 | 0.174 µM | – | CCCCn1c(=O)c2c3nc[nH]c3ccc2n(CCCC)c1=O
18 | 17.9 µM | 1.34 | 13.4 µM | – | Cn1c(=O)c2c3nc[nH]c3ccc2n(C)c1=O
